Source: PubChem (The Scripps Research Institute Molecular Screening Center)
S1P4 ag: agonists of human S1P4 receptor; 0.35% of 220,000 active; S1P4-expressing cell line, agonist reporter assay; activation, % at 4.98 µM; in the data active = activation above about 11%;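 note: 0% = DMSO vehicle and 100% = reference agonist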
NPY-Y1 antag: antagonists of human neuropeptide Y receptor Y1 | HEK293-CNG Y1 cells, membrane potential fluorescence; NPY at EC95, then isoproterenol | inhibition, % at 3.6 µM | 1% of 200,000 active | AID 1040;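 active = inhibition above the campaign mean inhibition of all tested compounds plus 3 SD, cut at about 20% in these data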;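 note: 0% = DMSO wells given NPY plus isoproterenol and 100% = isoproterenol alone without NPY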
Target sequence (P25929 whole entry, looked up): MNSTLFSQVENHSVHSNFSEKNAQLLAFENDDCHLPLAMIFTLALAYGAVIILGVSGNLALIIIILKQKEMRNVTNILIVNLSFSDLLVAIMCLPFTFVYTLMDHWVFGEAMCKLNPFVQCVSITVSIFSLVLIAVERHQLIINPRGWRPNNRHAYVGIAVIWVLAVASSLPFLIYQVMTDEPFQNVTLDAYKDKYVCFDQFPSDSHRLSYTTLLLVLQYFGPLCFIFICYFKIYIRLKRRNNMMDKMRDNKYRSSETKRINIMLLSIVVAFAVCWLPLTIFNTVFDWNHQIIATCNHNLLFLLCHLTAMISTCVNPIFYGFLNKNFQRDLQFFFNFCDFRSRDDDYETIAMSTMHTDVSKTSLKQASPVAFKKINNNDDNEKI
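Assay system: HEK293 cells with Y1 receptor plus CNG channel | Probe or stimulus: NPY (25 nM), isoproterenol (1 µM), Ro 20-1724 (25 µM) | Timing: Compound incubation 1 h at room temperature, readout 45 min post-stimulation | Measured by: Membrane-potential fluorescent dye readout | Benchmarks: High control isoproterenol alone, low control NPY with isoproterenol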
S1P4 antagonist: human S1P4 receptor antagonism | 0.26% of 220,000 active | AID 1510 | inhibition, % at 4.98 µM | S1P4-expressing cells, antagonist mode, reporter read-out; in the data active = inhibition above about 29%;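 note: 0% = wells stimulated with agonist and 100% = vehicle wells without agonist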
NPY-Y2 antag: blocks the human neuropeptide Y Y2 receptor; P49146; NPY-Y2 expressing cells, antagonist mode; 0.99% of 140,000 active; inhibition, % at 2.7 µM; AID 793;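 note: 0% = vehicle with agonist challenge and 100% = reference antagonist with challenge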
NPY2 pot ag: potentiates or activates human NPY-Y2 receptor; P49146; cells expressing NPY-Y2, potentiator/agonist read-out; activation, % at 3.6 µM; 0.45% of 220,000 active; AID 1359; in the data active = activation above about 27%;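 note: cells stimulated with NPY near EC25 plus isoproterenol at EC100; 0% = vehicle plus submaximal agonist and 100% = vehicle plus saturating agonist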
NPY1 pot ag: human NPY-Y1 potentiation or agonism, primary screen | 0.37% of 220,000 active | activation, % at 3.6 µM | NPY-Y1 expressing cells, potentiator/agonist activation; in the data active = activation above about 33%, passing the limit was not always enough;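 note: cells stimulated with NPY at EC10 then isoproterenol at EC100; 0% = low agonist plus stimulus and 100% = saturating agonist plus stimulus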
NPY-Y1 ant conf: confirmation of human neuropeptide Y receptor Y1 antagonists; shares compounds with NPY-Y1 antag; HEK293-CNG NPY-Y1, membrane potential fluorescence, cAMP; NPY challenge against isoproterenol-raised cAMP; inhibition, % at 3.6 µM; 21% of 1,200 active; AID 1254; in the data active = inhibition above about 20%;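 note: 0% = vehicle with agonist plus stimulus and 100% = stimulus alone without agonist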
NPY2 antag ctr: human NPY-Y2 antagonism in NPY-Y1 counter-screen; shares compounds with NPY-Y1 antag; HEK293 NPY-Y2 CNG membrane potential fluorescence; cells given NPY, then isoproterenol; inhibition, % at 3.6 µM; 28% of 1,200 active; AID 1255;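 note: 0% = DMSO with agonist challenge and 100% = reference antagonist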
NPY-Y2 pot conf: human NPY-Y2 potentiation or agonism, confirmation; shares compounds with NPY2 pot ag; cell-based NPY-Y2 potentiator/agonist assay; activation, % at 3.6 µM; 20% of 450 active; AID 1539; in the data active = activation above about 33%
NPY-Y1 potentiator: NPY-Y1 potentiation or agonism as NPY-Y2 counter-screen | activation, % at 3.6 µM | Y1 HEK293-CNG cells, membrane potential fluorescence | 20% of 450 active | shares compounds with NPY2 pot ag | AID 1651; in the data active = activation above about 45%;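 note: cells stimulated with submaximal NPY then isoproterenol with phosphodiesterase inhibitor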
NPY-Y1 agonist 2: counter-screen for NPY-Y2 potentiators: agonists of human NPY-Y1 | AID 1702 | activation, % at 3.6 µM | 37% of 450 active | HEK293 Y1-CNGC, membrane potential fluorescence, agonism | shares compounds with NPY2 pot ag;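 active = activation above the mean of DMSO-only control wells plus 3 SD, cut at about 18% in these data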;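 note: cells stimulated with 1 µM isoproterenol plus the PDE inhibitor Ro 20-1724; 0% = isoproterenol with DMSO and no NPY and 100% = 40 nM NPY; Y1 agonists lower the membrane potential dye signal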
CNGC inh: cyclic nucleotide gated channel inhibition as counter-screen; shares compounds with NPY2 pot ag; inhibition, % at 3.6 µM; HEK293-CNG parental, isoproterenol cAMP, membrane potential fluorescence; 32% of 450 active; AID 1703;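 active = inhibition above the control-well mean plus 3 SD of those wells, cut at about 22% in these data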;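 note: 0% = DMSO with isoproterenol and 100% = DMSO without isoproterenol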
NPY-Y2 ag 2: activates human NPY-Y2 receptor in potentiator counter-screen | shares compounds with NPY2 pot ag | HEK293 Y2/CNGC cells, membrane potential fluorescence, agonist mode | activation, % at 3.6 µM | 56% of 450 active | AID 1710;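 active = activation above the mean of solvent-only control wells plus 3 SD, cut at about 10% in these data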;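 note: cells stimulated by isoproterenol with no NPY added so direct agonism is tested; 0% = DMSO with isoproterenol alone and 100% = NPY at EC100 plus isoproterenol; agonism lowers probe fluorescence through less cAMP and CNG channel opening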
S1P4 ag conf: confirmation of human S1P4 receptor agonists; AID 1523; activation, % at 4.98 µM; 7% of 740 active; shares compounds with S1P4 ag; S1P4 agonist cell-based reporter assay; in the data active = activation above about 12%;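 note: 0% = vehicle and 100% = full reference agonist response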
S1P1 agonist: human S1P1 agonism as S1P4 agonist counter-screen | shares compounds with S1P4 ag | S1P1 agonist cell-based assay, activation | activation, % at 4.98 µM | 4% of 740 active; in the data active = activation above about 21%;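 note: 0% = vehicle wells and 100% = reference agonist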
Target sequence (P21453 whole entry, looked up): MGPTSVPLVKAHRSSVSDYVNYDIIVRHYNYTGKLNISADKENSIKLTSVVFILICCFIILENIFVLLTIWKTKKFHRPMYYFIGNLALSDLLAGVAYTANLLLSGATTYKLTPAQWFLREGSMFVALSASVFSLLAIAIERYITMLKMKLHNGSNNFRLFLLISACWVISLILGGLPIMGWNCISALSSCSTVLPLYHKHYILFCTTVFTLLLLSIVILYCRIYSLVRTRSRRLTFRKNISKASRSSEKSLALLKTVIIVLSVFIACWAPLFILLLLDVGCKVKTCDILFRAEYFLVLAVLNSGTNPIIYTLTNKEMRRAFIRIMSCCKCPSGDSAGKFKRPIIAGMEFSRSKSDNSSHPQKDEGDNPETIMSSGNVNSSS
S1P4 antag conf: human S1P4 antagonism, confirmation; shares compounds with S1P4 antagonist; S1P4-expressing cell line, antagonist mode, reporter read-out; inhibition, % at 4.98 µM; 71% of 520 active; in the data active = inhibition above about 30%
S1P1 antagonist: human S1P1 antagonism as S1P4 antagonist counter-screen. inhibition, % at 4.98 µM. 37% of 520 active. cell-based S1P1 antagonist counterscreen, inhibition. AID 1564. shares compounds with S1P4 antagonist; in the data active = inhibition above about 40%;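 note: receptor stimulated with S1P near its EC80; 0% = agonist stimulated wells and 100% = vehicle only wells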
Numbers without * were called inactive. An excerpt weighted towards active compounds, which were near 2.4% of everything screened. Cut-off read from the data, not from the text of the source, unless noted: active = inhibition above about 17%; inactive = the rest.

Results for N#C/C(C(=O)NCc1ccccc1)=C1\SC(CCO)C(=O)N1c1ccccc1 (configuration not stated) ?
S1P4 ag: 0; NPY-Y1 antag: 3; S1P4 antagonist: -7; NPY-Y2 antag: 0; NPY2 pot ag: 1; NPY1 pot ag: 8

Results for N#CC(C#N)=C1C=CC=CN1/C(=C\c1ccco1)C(=O)c1ccc(Br)cc1 ?
S1P4 ag: 2; NPY-Y1 antag: 2; S1P4 antagonist: 9; NPY-Y2 antag: 8; NPY2 pot ag: 3; NPY1 pot ag: -6

How did Cc1cc(C(=O)CSc2nc3ccccc3c(=O)n2C)c(C)n1CC1CCCO1 (configuration not stated) do in these assays?
S1P4 ag: 196*; NPY-Y1 antag: 27*; S1P4 antagonist: -29; NPY2 pot ag: 14; NPY1 pot ag: -27; NPY-Y1 ant conf: 33*; NPY2 antag ctr: 12; S1P4 ag conf: -2; S1P1 agonist: 3

What do the screens show for `CCOC(=O)N1CCN(C(=O)CSCC(=O)Nc2nc(-c3ccc(-c4ccccc4)cc3)cs2)CC1`?
S1P4 ag: 3; NPY-Y1 antag: 21*; S1P4 antagonist: -14; NPY-Y2 antag: 7; NPY2 pot ag: 33*; NPY1 pot ag: -44; NPY-Y1 ant conf: 14; NPY2 antag ctr: 8; NPY-Y2 pot conf: -11; NPY-Y1 potentiator: -40; NPY-Y1 agonist 2: -32; CNGC inh: -11; NPY-Y2 ag 2: -1

How did CCn1c(SCC(=O)c2cc(C)n(CC3CCCO3)c2C)nc2ccccc21 (configuration not stated) do in these assays?
S1P4 ag: -1; NPY-Y1 antag: 1; S1P4 antagonist: 6; NPY-Y2 antag: 3; NPY2 pot ag: 6; NPY1 pot ag: 3

How did CC(NC(=O)Nc1nnc(C(F)(F)F)s1)(C(F)(F)F)C(F)(F)F do in these assays?
S1P4 ag: 1; NPY-Y1 antag: 43*; S1P4 antagonist: 14; NPY-Y2 antag: 11; NPY2 pot ag: 58*; NPY1 pot ag: 4; NPY-Y1 ant conf: 27*; NPY2 antag ctr: 7; NPY-Y2 pot conf: 8; NPY-Y1 potentiator: -17; NPY-Y1 agonist 2: -25; CNGC inh: -8; NPY-Y2 ag 2: -1

What do the screens show for `CS(=O)(=O)N1CCN(c2ccccc2NC(=O)Cc2ccccc2)CC1`?
S1P4 ag: -2; NPY-Y1 antag: 7; S1P4 antagonist: -10; NPY-Y2 antag: 9; NPY2 pot ag: -3; NPY1 pot ag: -22

What do the screens show for `COCCCN1CCN(C2Cc3ccccc3Sc3ccc(Cl)cc32)CC1` (configuration not stated)?
S1P4 ag: 0; NPY-Y1 antag: 26*; S1P4 antagonist: 29*; NPY-Y2 antag: 16; NPY2 pot ag: -33; NPY1 pot ag: -60; NPY-Y1 ant conf: 8; NPY2 antag ctr: 16; S1P4 antag conf: -3; S1P1 antagonist: 0

How did OCCNC(=S)c1ccccc1 do in these assays?
S1P4 ag: 2; S1P4 antagonist: 10; NPY2 pot ag: -13; NPY1 pot ag: -1

What do the screens show for `COC(=O)[C@@]1(Cc2ccc(F)cc2)[C@H]2c3cc(C(=O)N(C)C)n(C[C@H](O)CO)c3C[C@H]2CN1C(=O)c1ccccc1`?
S1P4 ag: 1; NPY-Y1 antag: 5; S1P4 antagonist: -2; NPY-Y2 antag: -3; NPY2 pot ag: 6; NPY1 pot ag: -6

How did CC(C)(C)NCc1cc(Cl)ccc1OCc1ccccc1F do in these assays?
S1P4 ag: 1; NPY-Y1 antag: 24*; S1P4 antagonist: -11; NPY2 pot ag: 31*; NPY1 pot ag: 27; NPY-Y1 ant conf: 17; NPY2 antag ctr: 9; NPY-Y2 pot conf: -4; NPY-Y1 potentiator: -38; NPY-Y1 agonist 2: -27; CNGC inh: -15; NPY-Y2 ag 2: -13

How did Cc1ccc(-n2ncc(C(=O)Nc3cc(Cl)cc(Cl)c3)c2C2CCNCC2)cc1C do in these assays?
S1P4 ag: 1; NPY-Y1 antag: 34*; S1P4 antagonist: 12; NPY2 pot ag: 51*; NPY1 pot ag: 21; NPY-Y1 ant conf: 16; NPY2 antag ctr: 11; NPY-Y2 pot conf: 48*; NPY-Y1 potentiator: 62*; NPY-Y1 agonist 2: 12; CNGC inh: 26*; NPY-Y2 ag 2: 31*

What do the screens show for `CC(=O)Nc1ccc(S(=O)(=O)NC2=C(N3CCN(Cc4ccccc4)CC3)C(=O)c3ccccc3C2=O)cc1`?
S1P4 ag: 1; NPY-Y1 antag: -12; S1P4 antagonist: -4; NPY-Y2 antag: -7; NPY2 pot ag: 4; NPY1 pot ag: 5

Results for CCC(C)(C(=O)NC1CCCCC1)N(Cc1cccs1)C(=O)c1ccccn1 (configuration not stated) ?
S1P4 ag: 45*; NPY-Y1 antag: 22*; S1P4 antagonist: 3; NPY2 pot ag: 2; NPY1 pot ag: -5; NPY-Y1 ant conf: 5; NPY2 antag ctr: 7; S1P4 ag conf: -2; S1P1 agonist: -1

How did Cc1ccc(-c2ccccc2[C@@H]2C[C@H]3CN(C)C(=O)[C@]34CCCN24)o1 do in these assays?
S1P4 ag: 1; NPY-Y1 antag: 8; S1P4 antagonist: 1; NPY2 pot ag: 11; NPY1 pot ag: 9
